According to ChEMBL document CHEMBL4028864 (J Med Chem, 2017):

Legend:
TAMH = assay: cells; format: ADME, cell-based; conditions: Mus musculus, 24 h
[1] = target: Non-receptor tyrosine-protein kinase TYK2 (Homo sapiens, UniProt P29597); assay: Inhibition of human TYK2 using KKSRGDYMTMQIG as substrate in presence of [gamma-33P]-ATP
Outline: (§1)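 Kinase inhibition was tested by radiometric "Hotspot" profiling at a contract laboratory with 10 μM ATP.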

[2] = target: Receptor-type tyrosine-protein kinase FLT3 (Homo sapiens) (UniProt P36888); assay: Inhibition of human FLT3 using EAIYAAPFAKKK as substrate at 1 uM in presence of [gamma-33P]-ATP relative to control
Receptor-type tyrosine-protein kinase FLT3 (Homo sapiens), sequence (P36888 whole entry): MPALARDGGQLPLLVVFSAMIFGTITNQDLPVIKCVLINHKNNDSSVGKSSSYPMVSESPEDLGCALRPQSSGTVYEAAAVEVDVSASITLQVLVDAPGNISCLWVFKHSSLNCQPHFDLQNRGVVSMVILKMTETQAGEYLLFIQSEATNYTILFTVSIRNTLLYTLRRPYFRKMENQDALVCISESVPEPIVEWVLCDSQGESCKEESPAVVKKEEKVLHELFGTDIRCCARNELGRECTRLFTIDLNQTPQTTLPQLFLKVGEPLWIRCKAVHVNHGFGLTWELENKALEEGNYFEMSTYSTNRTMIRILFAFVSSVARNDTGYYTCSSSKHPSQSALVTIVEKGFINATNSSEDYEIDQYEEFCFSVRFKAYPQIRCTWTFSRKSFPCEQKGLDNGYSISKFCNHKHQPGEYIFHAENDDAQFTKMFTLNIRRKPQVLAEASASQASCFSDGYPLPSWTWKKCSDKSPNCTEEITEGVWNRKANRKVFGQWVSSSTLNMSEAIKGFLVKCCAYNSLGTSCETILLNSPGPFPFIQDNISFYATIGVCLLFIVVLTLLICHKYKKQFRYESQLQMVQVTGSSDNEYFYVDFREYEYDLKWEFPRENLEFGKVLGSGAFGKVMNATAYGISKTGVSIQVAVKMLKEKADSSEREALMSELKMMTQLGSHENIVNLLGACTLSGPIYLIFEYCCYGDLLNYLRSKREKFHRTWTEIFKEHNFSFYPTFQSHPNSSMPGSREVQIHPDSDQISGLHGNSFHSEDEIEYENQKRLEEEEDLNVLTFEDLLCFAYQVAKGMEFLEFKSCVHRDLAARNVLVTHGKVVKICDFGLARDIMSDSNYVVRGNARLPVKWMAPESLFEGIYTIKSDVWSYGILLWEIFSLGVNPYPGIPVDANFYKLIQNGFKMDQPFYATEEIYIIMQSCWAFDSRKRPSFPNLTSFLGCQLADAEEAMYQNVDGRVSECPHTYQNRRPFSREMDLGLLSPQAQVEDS
Outline: as §1

[3] = target: T1, Tyrosine-protein kinase JAK3 (Homo sapiens, UniProt P52333); assay: Inhibition of wild type human JAK3 (I781 to S1124 residues) expressed in mammalian cells assessed as residual activity at 1 uM by KINOMEscan assay relative to control; format: cell-based; conditions: read-out: Activity
T1 sequence (P52333 whole entry): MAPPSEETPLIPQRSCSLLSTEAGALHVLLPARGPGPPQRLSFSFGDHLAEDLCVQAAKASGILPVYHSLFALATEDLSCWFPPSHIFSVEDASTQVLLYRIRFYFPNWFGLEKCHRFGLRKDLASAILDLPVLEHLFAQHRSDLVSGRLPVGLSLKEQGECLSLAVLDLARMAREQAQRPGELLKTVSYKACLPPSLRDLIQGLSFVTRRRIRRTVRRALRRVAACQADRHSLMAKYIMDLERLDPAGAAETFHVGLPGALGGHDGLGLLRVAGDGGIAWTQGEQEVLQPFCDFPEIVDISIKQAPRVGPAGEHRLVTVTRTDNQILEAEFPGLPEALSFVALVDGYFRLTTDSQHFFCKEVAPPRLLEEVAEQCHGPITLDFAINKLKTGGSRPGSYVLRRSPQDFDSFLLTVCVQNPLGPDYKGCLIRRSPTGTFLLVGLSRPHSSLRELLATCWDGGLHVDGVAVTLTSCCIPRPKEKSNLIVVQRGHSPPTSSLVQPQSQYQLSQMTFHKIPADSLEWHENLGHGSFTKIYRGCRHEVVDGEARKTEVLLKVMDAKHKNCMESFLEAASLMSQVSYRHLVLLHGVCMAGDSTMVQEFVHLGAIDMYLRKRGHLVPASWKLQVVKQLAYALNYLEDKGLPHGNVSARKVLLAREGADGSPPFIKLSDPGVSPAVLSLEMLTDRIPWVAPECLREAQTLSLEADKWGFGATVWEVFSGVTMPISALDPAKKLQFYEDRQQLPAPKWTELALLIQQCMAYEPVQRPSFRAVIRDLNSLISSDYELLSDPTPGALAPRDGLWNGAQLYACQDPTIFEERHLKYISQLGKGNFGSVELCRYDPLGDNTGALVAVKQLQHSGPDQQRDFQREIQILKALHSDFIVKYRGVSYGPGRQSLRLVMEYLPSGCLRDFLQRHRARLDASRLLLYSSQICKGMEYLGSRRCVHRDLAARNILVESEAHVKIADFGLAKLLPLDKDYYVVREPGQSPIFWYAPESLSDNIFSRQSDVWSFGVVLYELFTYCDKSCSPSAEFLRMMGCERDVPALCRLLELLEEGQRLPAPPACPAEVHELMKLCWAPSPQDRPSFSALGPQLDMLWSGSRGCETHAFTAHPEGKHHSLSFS

[4] = target: NUAK family SNF1-like kinase 2 (Homo sapiens) (UniProt Q9H093); assay: Inhibition of wild type human SNARK (P22 to A333 residues) expressed in mammalian cells assessed as residual activity at 1 uM by KINOMEscan assay relative to control; format: cell-based
NUAK family SNF1-like kinase 2 (Homo sapiens), sequence (Q9H093 whole entry, the tested form may be a part): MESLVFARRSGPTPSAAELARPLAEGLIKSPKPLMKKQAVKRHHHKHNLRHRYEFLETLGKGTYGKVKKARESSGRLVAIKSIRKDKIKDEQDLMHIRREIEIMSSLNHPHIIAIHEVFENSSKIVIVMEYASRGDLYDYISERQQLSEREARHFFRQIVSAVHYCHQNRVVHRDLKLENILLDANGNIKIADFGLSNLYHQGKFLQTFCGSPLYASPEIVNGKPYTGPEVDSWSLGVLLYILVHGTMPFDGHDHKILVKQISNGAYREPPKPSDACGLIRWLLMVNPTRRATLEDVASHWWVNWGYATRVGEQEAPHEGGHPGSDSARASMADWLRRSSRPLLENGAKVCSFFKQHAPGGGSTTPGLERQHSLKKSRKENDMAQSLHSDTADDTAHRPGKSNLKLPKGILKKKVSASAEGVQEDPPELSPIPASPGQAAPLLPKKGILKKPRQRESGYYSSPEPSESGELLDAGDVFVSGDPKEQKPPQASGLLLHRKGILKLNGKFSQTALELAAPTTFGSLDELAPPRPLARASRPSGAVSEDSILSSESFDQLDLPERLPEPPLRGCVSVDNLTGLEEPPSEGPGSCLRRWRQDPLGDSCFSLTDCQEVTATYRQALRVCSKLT

Histone deacetylase 2 = Histone deacetylase 2 (Homo sapiens, UniProt Q92769); assay: Inhibition of C-terminal GST tagged human recombinant HDAC2 (1 to 488 residues) expressed in Baculovirus infected insect cells in presence of ATP
Histone deacetylase 2, sequence (Q92769 whole entry, the tested form may be a part): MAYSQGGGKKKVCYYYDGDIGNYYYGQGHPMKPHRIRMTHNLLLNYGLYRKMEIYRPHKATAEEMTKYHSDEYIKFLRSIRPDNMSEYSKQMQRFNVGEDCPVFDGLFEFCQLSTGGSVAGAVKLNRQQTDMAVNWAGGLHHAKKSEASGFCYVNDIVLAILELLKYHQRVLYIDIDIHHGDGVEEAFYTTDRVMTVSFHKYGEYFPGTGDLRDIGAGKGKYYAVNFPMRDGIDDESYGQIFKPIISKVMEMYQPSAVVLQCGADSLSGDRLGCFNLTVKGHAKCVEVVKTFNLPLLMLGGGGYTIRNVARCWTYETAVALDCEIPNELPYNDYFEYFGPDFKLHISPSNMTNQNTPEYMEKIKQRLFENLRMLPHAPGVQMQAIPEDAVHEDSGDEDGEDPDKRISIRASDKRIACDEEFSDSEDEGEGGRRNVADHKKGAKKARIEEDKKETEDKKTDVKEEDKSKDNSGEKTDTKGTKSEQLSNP
Outline: (§2)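 HDAC enzyme inhibition was run by a contract laboratory.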

Histone deacetylase 5 = Histone deacetylase 5 (Homo sapiens, UniProt Q9UQL6); assay: Inhibition of C-terminal His tagged human recombinant HDAC5 (657 to 1123 residues) expressed in Baculovirus infected insect cells in presence of ATP
Histone deacetylase 5, sequence (Q9UQL6 whole entry, the tested form may be a part): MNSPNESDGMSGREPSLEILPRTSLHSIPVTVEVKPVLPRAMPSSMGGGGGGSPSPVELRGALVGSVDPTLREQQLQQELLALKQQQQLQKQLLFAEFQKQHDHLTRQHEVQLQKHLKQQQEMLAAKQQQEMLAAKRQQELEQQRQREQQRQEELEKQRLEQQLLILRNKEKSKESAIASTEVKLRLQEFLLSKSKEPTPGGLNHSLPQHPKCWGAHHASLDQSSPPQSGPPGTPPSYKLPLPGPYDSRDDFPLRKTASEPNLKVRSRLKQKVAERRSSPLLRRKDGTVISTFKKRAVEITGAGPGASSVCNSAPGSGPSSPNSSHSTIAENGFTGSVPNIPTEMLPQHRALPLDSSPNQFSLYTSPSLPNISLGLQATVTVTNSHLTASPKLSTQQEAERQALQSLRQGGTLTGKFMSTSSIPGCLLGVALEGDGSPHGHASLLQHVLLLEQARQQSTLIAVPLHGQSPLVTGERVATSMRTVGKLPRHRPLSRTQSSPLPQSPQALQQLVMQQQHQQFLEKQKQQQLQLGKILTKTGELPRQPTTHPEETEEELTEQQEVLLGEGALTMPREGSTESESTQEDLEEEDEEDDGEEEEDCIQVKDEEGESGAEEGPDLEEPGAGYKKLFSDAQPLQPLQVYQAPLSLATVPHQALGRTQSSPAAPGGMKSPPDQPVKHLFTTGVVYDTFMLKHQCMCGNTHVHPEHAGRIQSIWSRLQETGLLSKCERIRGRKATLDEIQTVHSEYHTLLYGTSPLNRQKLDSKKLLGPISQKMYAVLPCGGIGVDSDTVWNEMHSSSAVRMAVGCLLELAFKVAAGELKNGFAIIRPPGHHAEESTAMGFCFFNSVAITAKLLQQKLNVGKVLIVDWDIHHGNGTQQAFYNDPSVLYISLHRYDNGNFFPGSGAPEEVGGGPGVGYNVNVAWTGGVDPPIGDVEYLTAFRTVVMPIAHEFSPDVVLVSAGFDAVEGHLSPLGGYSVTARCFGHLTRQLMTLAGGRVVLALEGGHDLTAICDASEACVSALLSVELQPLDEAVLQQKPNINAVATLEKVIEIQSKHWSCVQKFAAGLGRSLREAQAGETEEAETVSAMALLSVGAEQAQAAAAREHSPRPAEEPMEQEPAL
Outline: as §2

[5] = target: Polyamine deacetylase HDAC10 (Homo sapiens, UniProt Q969S8); assay: Inhibition of human HDAC10 using fluorogenic peptide from p53 residues 379 to 382 as substrate in presence of ATP
Polyamine deacetylase HDAC10, sequence (Q969S8 whole entry, the tested form may be a part): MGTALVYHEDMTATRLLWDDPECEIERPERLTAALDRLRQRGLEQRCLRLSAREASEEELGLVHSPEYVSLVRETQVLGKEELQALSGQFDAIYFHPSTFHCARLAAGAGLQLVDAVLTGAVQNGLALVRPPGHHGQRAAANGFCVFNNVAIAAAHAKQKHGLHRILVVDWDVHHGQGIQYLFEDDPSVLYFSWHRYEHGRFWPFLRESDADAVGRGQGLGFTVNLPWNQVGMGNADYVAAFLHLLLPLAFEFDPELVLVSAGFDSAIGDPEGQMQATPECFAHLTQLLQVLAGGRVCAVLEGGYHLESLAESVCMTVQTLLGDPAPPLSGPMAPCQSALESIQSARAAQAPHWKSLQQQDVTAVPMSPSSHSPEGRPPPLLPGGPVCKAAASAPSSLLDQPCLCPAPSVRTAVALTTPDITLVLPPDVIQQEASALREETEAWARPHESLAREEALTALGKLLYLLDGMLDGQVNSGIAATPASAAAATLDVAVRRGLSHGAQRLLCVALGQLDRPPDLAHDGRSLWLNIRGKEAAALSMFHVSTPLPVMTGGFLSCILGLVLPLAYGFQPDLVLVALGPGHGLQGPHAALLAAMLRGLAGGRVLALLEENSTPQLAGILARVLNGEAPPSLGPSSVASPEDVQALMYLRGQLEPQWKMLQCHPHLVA
Outline: as §2

MCF7 = assay: cells; format: functional, cell-based; conditions: Homo sapiens, MCF7, 72 h
HL-60 = assay: Antiproliferative activity against human HL60 cells; format: functional, cell-based
Jurkat = assay: cells; format: functional, cell-based; conditions: Homo sapiens
OPM-2 = assay: Antiproliferative activity against human OPM2 cells after 48 hrs by CellTiter-Glo luminescent assay; format: functional, cell-based; conditions: OPM-2, 48 h
[6] = Cmax in Wistar rat at 5 mg/kg, po administered via gavage by LC-MS/MS analysis; format: ADME, organism-based; parameters: dose 5 mg/kg, route oral; conditions: in vivo
Outline: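 Wistar rats given a single 5 mg/kg oral dose. Plasma concentration–time profiles were plotted as mean ± SEM and sampled through 24 h postdose.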

Non-receptor tyrosine-protein kinase TYK2, sequence (P29597 whole entry): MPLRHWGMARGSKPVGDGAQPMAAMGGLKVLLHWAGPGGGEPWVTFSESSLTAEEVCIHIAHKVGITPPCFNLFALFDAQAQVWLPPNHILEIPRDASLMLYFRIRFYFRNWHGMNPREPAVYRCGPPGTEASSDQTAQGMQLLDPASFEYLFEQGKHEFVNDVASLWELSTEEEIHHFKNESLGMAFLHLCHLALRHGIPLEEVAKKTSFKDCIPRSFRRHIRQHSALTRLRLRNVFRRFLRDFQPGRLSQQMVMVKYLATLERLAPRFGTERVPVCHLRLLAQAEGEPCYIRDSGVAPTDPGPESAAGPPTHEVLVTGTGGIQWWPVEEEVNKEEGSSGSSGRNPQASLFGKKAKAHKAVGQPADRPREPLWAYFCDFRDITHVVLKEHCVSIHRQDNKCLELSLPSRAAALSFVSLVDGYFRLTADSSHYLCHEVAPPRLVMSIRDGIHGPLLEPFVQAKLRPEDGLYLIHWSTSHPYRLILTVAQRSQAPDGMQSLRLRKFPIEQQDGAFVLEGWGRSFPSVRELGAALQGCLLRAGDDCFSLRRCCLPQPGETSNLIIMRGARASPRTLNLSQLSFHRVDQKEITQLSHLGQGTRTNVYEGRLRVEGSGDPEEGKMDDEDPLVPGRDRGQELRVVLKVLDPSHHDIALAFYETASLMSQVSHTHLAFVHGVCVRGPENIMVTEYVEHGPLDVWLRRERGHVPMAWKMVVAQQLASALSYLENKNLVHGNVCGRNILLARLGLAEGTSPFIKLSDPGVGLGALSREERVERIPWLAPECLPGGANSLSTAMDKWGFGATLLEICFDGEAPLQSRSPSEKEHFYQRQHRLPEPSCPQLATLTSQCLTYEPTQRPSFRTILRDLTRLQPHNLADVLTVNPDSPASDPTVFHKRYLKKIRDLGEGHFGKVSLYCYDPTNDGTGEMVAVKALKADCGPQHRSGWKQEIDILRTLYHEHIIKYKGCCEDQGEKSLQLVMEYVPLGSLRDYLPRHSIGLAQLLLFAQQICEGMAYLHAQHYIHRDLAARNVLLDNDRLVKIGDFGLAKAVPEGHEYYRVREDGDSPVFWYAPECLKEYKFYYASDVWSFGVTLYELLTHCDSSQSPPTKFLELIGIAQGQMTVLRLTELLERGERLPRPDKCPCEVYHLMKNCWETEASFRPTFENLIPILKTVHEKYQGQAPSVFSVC

## O=C(CCCCCCn1cc(-c2ncnc3[nH]ccc23)cn1)NO
TAMH
  IC50: 4630 nM
[1]
  IC50: 188 nM
[2]
  inhibition: 27%
[3]
  activity at 1 µM: 0.75%
[4]
  Activity: 7.5%
Histone deacetylase 2
  IC50: 5.8 nM
Histone deacetylase 5
  IC50: 10500 nM
[5]
  IC50: 19 nM
MCF7
  IC50: 840 nM
HL-60
  IC50: 7360 nM
Jurkat
  IC50: 470 nM
OPM-2
  IC50: 2160 nM
[6]
  Cmax: 15.9 ng/mL
